As usually defined, the IC50 is the concentration that gives 50% inhibition. As a reminder, the Ki is the equilibrium dissociation constant of an inhibitor or competing ligand from its target. Higher therefore signals weaker binding.

“And” between values parts separate entries of the source, which are not always exact repeats. Identical values can stand only once.

This passage reports IC50, Ki and KbS results from ChEMBL document CHEMBL1128208, “(3SR,4aRS,6SR,8aRS)-6-(1H-tetrazol-5-yl)decahydroisoquinoline-3-carboxylic acid, a novel, competitive, systemically active NMDA and AMPA receptor antagonist” (J Med Chem, 1995).

Molecular target in one assay: not listed separately
The assay is described as follows: Compound was evaluated for high binding affinity towards glycine site on the NMDA receptor. Set-up: species or system Rattus norvegicus.
Conditions: not given
In turn, `O=C1Nc2cc(Cl)ccc2CC1[N+](=O)[O-]` (centres undefined) showed an IC50 of 0.41 µM.

Molecular target in the next assay: not listed separately
Description: Binding affinity towards glycine site on the NMDA receptor was determined. Also on record: species or system Rattus norvegicus.
Conditions: not given
`O=[N+]([O-])c1cc2nc(O)c(O)nc2cc1[N+](=O)[O-]` [DNQX] showed a Ki of 0.39 µM.

A further assay is filed under the species Rattus norvegicus. The assay is described as follows: Inhibitory activity against compound induced depolarization of Kainic acid receptor in rat cortical slice preparation. Format: functional.
Conditions: not given
The method in brief:
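Cortical slice depolarizations evoked by 10 μM kainic acid. Test compound at concentrations up to 100 μM; the value is the IC50 for inhibition.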
In turn, `O=C(O)[C@H]1CC[C@H]2CN[C@H](C(=O)O)C[C@H]2C1` (racemic) returned a 50% inhibitory concentration (IC50) of over 100 µM.
`O=C(O)[C@@H]1C[C@H]2C[C@@H](c3nnn[nH]3)CC[C@H]2CN1` (racemic) had a half-inhibitory concentration (IC50) of over 100 µM.
The same measure, in the same setting: with `O=C(O)[C@@H]1C[C@H]2C[C@@H](Cc3nnn[nH]3)CC[C@H]2CN1` (racemic) the figure was over 100 µM; with `O=C(O)[C@@H]1C[C@H]2C[C@@H](CCc3nn[nH]n3)CC[C@H]2CN1` (racemic) [TEZAMPANEL ANHYDROUS], 31.7 µM.

The next assay addresses Glutamate receptor ionotropic AMPA (Homo sapiens, UniProt P42261+P42262+P42263+P48058). Description: Binding affinity against Ionotropic glutamate receptor AMPA using [3H]AMPA as a radioligand. Format: protein-complex assay.
Conditions: not given
On to `O=[N+]([O-])c1ccc2cc(NS(=O)(=O)C(F)(F)F)c(O)nc2c1`, for which the affinity, expressed as Ki, was 0.6 µM.
`O=C(O)[C@H]1CC[C@H]2CN[C@H](C(=O)O)C[C@H]2C1` (racemic) returned an IC50 of over 100 µM.
Compound `O=C(O)[C@@H]1C[C@H]2C[C@@H](c3nnn[nH]3)CC[C@H]2CN1` (racemic) registered an IC50 of 12.8 µM.
`O=C(O)[C@@H]1C[C@H]2C[C@H](c3nnn[nH]3)CC[C@H]2CN1` (racemic) came in with an IC50 of over 100 µM.
On the same count and under the same terms, next, `O=C(O)[C@@H]1C[C@H]2C[C@@H](Cc3nnn[nH]3)CC[C@H]2CN1` (racemic): 84.5 µM.
The same measure, in the same setting: with `O=C(O)[C@@H]1C[C@H]2C[C@@H](c3nnn[nH]3)CC[C@H]2CN1` (stereo in doubt; (+)-6) the figure was over 100 µM; with `O=C(O)[C@@H]1C[C@H]2C[C@@H](c3nnn[nH]3)CC[C@H]2CN1` (stereo in doubt; (-)-6), 5.7 µM.
For `O=[N+]([O-])c1cc2nc(O)c(O)nc2cc1[N+](=O)[O-]` [DNQX], the Ki was 0.36 µM.

Another assay is filed under the species Rattus norvegicus. The assay is described as follows: Inhibitory activity against compound induced depolarization of NMDA receptor in rat cortical slice preparation. In kind it is functional.
Conditions: not given
The method in brief: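 Cortical slice preparation. Depolarizations evoked by 40 μM NMDA; the value is the IC50 for inhibition of the NMDA response.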
`O=C(O)[C@@H]1C[C@H]2C[C@@H](c3nnn[nH]3)CC[C@H]2CN1` (racemic) gave an IC50 of 7.5 µM.
For `O=C(O)[C@@H]1C[C@H]2C[C@@H](c3nnn[nH]3)CC[C@H]2CN1` (stereo in doubt; (+)-6), the IC50 is over 100 µM.
Still for that read-out and setting: with `O=C(O)[C@@H]1C[C@H]2C[C@@H](c3nnn[nH]3)CC[C@H]2CN1` (stereo in doubt; (-)-6) the figure was 4.1 µM.

The assay is the same for the next values; noted with them: Rattus norvegicus.
As for `O=C(O)[C@H]1CC[C@H]2CN[C@H](C(=O)O)C[C@H]2C1` (racemic), the IC50 is over 100 µM.
Same read-out and setting: with `O=C(O)[C@@H]1C[C@H]2C[C@H](c3nnn[nH]3)CC[C@H]2CN1` (racemic) the figure was 65 µM.
Same read-out and setting: with `O=C(O)[C@@H]1C[C@H]2C[C@@H](Cc3nnn[nH]3)CC[C@H]2CN1` (racemic) the figure was 1.4 µM; with `O=C(O)[C@@H]1C[C@H]2C[C@@H](CCc3nn[nH]n3)CC[C@H]2CN1` (racemic) [TEZAMPANEL ANHYDROUS], 61.3 µM.

Another assay has as its target Glutamate NMDA receptor. The assay is described as follows: Binding affinity against NMDA receptor using [3H]-CGS- 19755 as a radioligand in rat.
Conditions: not given
The method in brief:
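Displacement of the selective NMDA-site radioligand [3H]CGS 19755. Run in triplicate unless otherwise indicated; IC50 reported.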
Take `O=C(O)[C@H]1CC[C@H]2CN[C@H](C(=O)O)C[C@H]2C1` (racemic): the IC50 is over 100 µM.
Turning to `O=C(O)[C@@H]1C[C@H]2C[C@@H](c3nnn[nH]3)CC[C@H]2CN1` (racemic), the IC50 stood at 1.6 µM.
On the same count and under the same terms, with `O=C(O)[C@@H]1C[C@H]2C[C@H](c3nnn[nH]3)CC[C@H]2CN1` (racemic) the figure was 38.4 µM.
`O=C(O)[C@@H]1C[C@H]2C[C@@H](Cc3nnn[nH]3)CC[C@H]2CN1` (racemic) registered an IC50 of 0.82 µM.
On the same count and under the same terms, with `O=C(O)[C@@H]1C[C@H]2C[C@@H](CCc3nn[nH]n3)CC[C@H]2CN1` (racemic) [TEZAMPANEL ANHYDROUS] the figure was 26.4 µM; with `O=C(O)[C@@H]1C[C@H]2C[C@@H](c3nnn[nH]3)CC[C@H]2CN1` (stereo in doubt; (+)-6), over 100 µM.
The same measure, in the same setting: next, `O=C(O)[C@@H]1C[C@H]2C[C@@H](c3nnn[nH]3)CC[C@H]2CN1` (stereo in doubt; (-)-6): 1 µM.

The next assay is filed under the species Rattus norvegicus. Description: Inhibitory activity against compound induced depolarization of AMPA receptor in rat cortical slice preparation. Format: functional.
Conditions: not given
The gist of the method:
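Cortical slice preparation. Depolarizations evoked by 40 μM AMPA or 40 μM quisqualic acid (QUIS); the value is the IC50 for inhibition of the agonist response.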
Consider `O=C(O)[C@@H]1C[C@H]2C[C@@H](c3nnn[nH]3)CC[C@H]2CN1` (racemic), for which the half-inhibitory concentration (IC50) stood at 40.9 µM.
On the same count and under the same terms, next, `O=C(O)[C@@H]1C[C@H]2C[C@@H](c3nnn[nH]3)CC[C@H]2CN1` (stereo in doubt; (+)-6): over 100 µM.
Still for that read-out and setting: with `O=C(O)[C@@H]1C[C@H]2C[C@@H](c3nnn[nH]3)CC[C@H]2CN1` (stereo in doubt; (-)-6) the figure was 13.2 µM.

Still in this assay, the particulars now being: Rattus norvegicus.
With `O=C(O)[C@H]1CC[C@H]2CN[C@H](C(=O)O)C[C@H]2C1` (racemic), the IC50 was over 100 µM.
Still for that read-out and setting: next, `O=C(O)[C@@H]1C[C@H]2C[C@H](c3nnn[nH]3)CC[C@H]2CN1` (racemic): over 100 µM; `O=C(O)[C@@H]1C[C@H]2C[C@@H](Cc3nnn[nH]3)CC[C@H]2CN1` (racemic): over 100 µM.
`O=C(O)[C@@H]1C[C@H]2C[C@@H](CCc3nn[nH]n3)CC[C@H]2CN1` (racemic) [TEZAMPANEL ANHYDROUS] showed an IC50 of 6 µM.

Another assay is filed under the species Xenopus sp. Description: Compound was evaluated for blocking of depolarization induced by 30 uM AMPA in xenopus oocytes injected with rat brain m-RNA. Format: functional, frog.
Conditions: not given
The compound `O=[N+]([O-])c1ccc2cc(NS(=O)(=O)C(F)(F)F)c(O)nc2c1` gave an inhibition constant Ki of 0.37 µM.

For another assay, the target named is Glutamate receptor ionotropic kainate. The assay is described as follows: Binding affinity against Ionotropic glutamate receptor kainate using [3H]-Kainic acid as a radioligand.
Conditions: not given
Format: protein-complex assay. The gist of the method: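 Displacement of [3H]kainic acid from kainate receptor sites. Run in triplicate unless otherwise indicated; IC50 reported.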
Take `O=C(O)[C@@H]1C[C@H]2C[C@@H](c3nnn[nH]3)CC[C@H]2CN1` (racemic): the IC50 was determined as 31.8 µM.
The same measure, in the same setting: next, `O=C(O)[C@@H]1C[C@H]2C[C@H](c3nnn[nH]3)CC[C@H]2CN1` (racemic): over 100 µM.
The same measure, in the same setting: with `O=C(O)[C@@H]1C[C@H]2C[C@@H](Cc3nnn[nH]3)CC[C@H]2CN1` (racemic) the figure was over 100 µM; with `O=C(O)[C@@H]1C[C@H]2C[C@@H](CCc3nn[nH]n3)CC[C@H]2CN1` (racemic) [TEZAMPANEL ANHYDROUS], 247 µM.
With `O=C(O)[C@@H]1C[C@H]2C[C@@H](c3nnn[nH]3)CC[C@H]2CN1` (stereo in doubt; (+)-6), the IC50 was over 100 µM.
Still for that read-out and setting: with `O=C(O)[C@@H]1C[C@H]2C[C@@H](c3nnn[nH]3)CC[C@H]2CN1` (stereo in doubt; (-)-6) the figure was 21 µM.

The species named for the next assay is Xenopus sp. The assay is described as follows: Compound was evaluated for blocking of depolarization induced by 30 uM NMDA in xenopus oocytes injected with rat brain m-RNA.
Conditions: not given
In turn, `O=[N+]([O-])c1ccc2cc(NS(=O)(=O)C(F)(F)F)c(O)nc2c1` had a Ki of 0.62 µM.

The species entered for another assay is Rattus norvegicus. Description: Compound was evaluated against compound induced depolarization of NMDA receptor in rat cortical slice preparation. Format: functional.
Conditions: not given
The method in brief: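 Cortical slice preparation in which depolarization was induced by 40 μM NMDA. Antagonism was measured as inhibition of this depolarization, and […].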
Consider `O=C1Nc2cc(Cl)ccc2CC1[N+](=O)[O-]` (centres undefined), for which the KbS was 6.7 µM and 9.2 µM.
